According to ChEMBL document CHEMBL2424619, “Small-molecule ligands of methyl-lysine binding proteins: optimization of selectivity for L3MBTL3” (J Med Chem, 2013):

Key:
TP53-binding protein 1 = TP53-binding protein 1 (Homo sapiens, UniProt Q12888); test: Inhibition of 53BP1 (unknown origin) after 30 mins by AlphaScreen assay
Summary of the method: (§1)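 AlphaScreen competition with histone peptide. Compounds in 3-fold, 10-point dilutions, top 10 or 30 μM; buffer 20 mM Tris pH 8.0, 25 mM NaCl, 2 mM DTT, 0.05% Tween-20. Protein-peptide mix 30 min RT, then streptavidin donor plus nickel-chelate acceptor beads (GST acceptor beads for GST-tagged PHF23, JARID1A) 30 min RT dark. […] Protein-free His6-biotin peptide counterscreen.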

[1] = molecular target: T1, E3 ubiquitin-protein ligase UHRF1 (Homo sapiens, UniProt Q96T88); test: Inhibition of UHRF1 (unknown origin) after 30 mins by AlphaScreen assay; summary of the method: as §1
T1 sequence (Q96T88 whole entry): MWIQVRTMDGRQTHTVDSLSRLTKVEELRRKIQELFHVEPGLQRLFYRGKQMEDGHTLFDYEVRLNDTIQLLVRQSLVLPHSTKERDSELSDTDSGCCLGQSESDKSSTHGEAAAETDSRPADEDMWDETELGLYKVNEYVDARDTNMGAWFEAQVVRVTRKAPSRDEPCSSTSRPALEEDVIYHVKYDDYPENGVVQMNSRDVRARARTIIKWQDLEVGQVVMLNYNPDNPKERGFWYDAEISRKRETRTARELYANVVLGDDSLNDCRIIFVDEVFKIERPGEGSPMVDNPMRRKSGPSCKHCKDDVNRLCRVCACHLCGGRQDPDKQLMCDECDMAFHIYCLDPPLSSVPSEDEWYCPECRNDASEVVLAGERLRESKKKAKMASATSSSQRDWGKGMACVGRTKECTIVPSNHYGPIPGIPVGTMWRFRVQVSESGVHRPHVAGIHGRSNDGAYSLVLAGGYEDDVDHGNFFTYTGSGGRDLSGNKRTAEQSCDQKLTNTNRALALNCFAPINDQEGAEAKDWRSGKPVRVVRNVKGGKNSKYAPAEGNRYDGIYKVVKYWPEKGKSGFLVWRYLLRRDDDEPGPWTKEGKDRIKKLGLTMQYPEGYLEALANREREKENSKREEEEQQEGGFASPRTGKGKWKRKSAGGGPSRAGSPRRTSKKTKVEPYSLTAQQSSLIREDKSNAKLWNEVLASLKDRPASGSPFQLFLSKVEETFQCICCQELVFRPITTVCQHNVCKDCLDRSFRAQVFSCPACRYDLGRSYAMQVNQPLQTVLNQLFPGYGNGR

[2] = molecular target: T2, Lethal(3)malignant brain tumor-like protein 3 (Homo sapiens, UniProt Q96JM7); test: Inhibition of L3MBTL3 (unknown origin) after 30 mins by AlphaScreen assay
T2 sequence (Q96JM7 whole entry): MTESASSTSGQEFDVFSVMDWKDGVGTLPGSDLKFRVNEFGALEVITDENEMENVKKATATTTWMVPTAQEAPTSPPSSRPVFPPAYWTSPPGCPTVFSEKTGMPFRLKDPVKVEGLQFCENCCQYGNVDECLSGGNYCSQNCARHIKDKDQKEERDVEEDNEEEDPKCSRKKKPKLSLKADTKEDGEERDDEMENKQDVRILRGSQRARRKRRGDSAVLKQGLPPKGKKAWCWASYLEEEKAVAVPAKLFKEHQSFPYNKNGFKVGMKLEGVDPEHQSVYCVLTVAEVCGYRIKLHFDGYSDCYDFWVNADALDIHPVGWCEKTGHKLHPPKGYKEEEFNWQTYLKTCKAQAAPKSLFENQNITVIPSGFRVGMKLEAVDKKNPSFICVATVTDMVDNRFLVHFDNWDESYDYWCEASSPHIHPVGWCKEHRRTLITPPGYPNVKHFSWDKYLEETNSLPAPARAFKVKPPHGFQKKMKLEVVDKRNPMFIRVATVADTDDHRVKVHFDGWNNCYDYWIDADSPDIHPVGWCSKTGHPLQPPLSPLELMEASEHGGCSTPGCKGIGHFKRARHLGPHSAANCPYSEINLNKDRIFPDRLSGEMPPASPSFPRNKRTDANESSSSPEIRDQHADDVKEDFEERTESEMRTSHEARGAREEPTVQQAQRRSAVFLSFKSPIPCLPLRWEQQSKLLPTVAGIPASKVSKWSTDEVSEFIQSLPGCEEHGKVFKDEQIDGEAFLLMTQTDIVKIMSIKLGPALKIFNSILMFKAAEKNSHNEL
Summary of the method: (§2)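 AlphaScreen competition with histone peptide. Compounds in 3-fold, 10-point dilutions, top 10 or 30 μM; buffer 20 mM Tris pH 8.0, 25 mM NaCl, 2 mM DTT, 0.05% Tween-20. Protein-peptide mix 30 min RT, then streptavidin donor plus nickel-chelate acceptor beads (GST acceptor beads for GST-tagged PHF23, JARID1A) 30 min RT dark. Protein-free His6-biotin peptide counterscreen.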

HEK-293T = test: Cytotoxicity against HEK293T/17 cells assessed as cell viability up to 100 uM after 24 hrs by CellTiter-Glo luminescence assay; assay type: cell-based; details: human
Summary of the method: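 Cell viability by CellTiter-Glo luminescence, compound tested up to 100 μM.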

[3] = molecular target: Lysine-specific demethylase 5A (Homo sapiens, UniProt P29375); test: Inhibition of JARID1A (unknown origin) after 30 mins by AlphaScreen assay; summary of the method: as §1
[4] = molecular target: T3, Scm-like with four MBT domains protein 1 (Homo sapiens, UniProt Q9UHJ3); test: Inhibition of SFMBT1 (unknown origin) after 30 mins by AlphaScreen assay; summary of the method: as §1
T3 sequence (Q9UHJ3 whole entry): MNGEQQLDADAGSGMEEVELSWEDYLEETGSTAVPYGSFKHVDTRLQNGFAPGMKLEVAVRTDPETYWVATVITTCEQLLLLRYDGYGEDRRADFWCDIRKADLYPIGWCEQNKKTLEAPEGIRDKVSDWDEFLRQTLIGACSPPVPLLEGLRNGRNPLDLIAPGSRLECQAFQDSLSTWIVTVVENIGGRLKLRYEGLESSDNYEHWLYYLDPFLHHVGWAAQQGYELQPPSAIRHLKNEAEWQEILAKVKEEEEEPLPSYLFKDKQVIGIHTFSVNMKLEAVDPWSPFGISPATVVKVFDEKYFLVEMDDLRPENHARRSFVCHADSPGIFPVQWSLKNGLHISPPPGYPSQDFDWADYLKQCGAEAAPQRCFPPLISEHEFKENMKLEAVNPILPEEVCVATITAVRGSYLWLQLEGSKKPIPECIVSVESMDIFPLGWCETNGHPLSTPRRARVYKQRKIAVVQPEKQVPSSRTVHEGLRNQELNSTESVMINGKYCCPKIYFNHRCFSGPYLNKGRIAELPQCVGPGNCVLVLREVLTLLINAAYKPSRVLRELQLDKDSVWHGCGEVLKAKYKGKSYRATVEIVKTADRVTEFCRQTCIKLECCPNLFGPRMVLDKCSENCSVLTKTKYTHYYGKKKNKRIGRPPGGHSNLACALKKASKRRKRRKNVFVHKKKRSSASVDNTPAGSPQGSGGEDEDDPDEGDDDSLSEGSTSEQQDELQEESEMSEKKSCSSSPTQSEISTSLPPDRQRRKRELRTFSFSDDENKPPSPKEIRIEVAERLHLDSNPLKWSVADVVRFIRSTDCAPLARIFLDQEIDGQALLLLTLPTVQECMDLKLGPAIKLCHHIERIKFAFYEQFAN

[5] = molecular target: T4, Chromobox protein homolog 7 (Homo sapiens, UniProt O95931); test: Inhibition of CBX7 (unknown origin) after 30 mins by AlphaScreen assay; summary of the method: as §2
T4 sequence (O95931 whole entry): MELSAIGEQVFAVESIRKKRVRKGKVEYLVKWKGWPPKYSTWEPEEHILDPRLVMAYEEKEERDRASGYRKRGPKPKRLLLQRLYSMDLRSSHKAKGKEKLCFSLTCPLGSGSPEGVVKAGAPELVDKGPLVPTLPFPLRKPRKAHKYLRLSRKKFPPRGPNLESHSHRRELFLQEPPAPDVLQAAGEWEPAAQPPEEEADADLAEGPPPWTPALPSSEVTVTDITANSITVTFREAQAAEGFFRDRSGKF

[6] = molecular target: T5, Lethal(3)malignant brain tumor-like protein 4 (Homo sapiens, UniProt Q8NA19); test: Inhibition of L3MBTL4 (unknown origin) after 30 mins by AlphaScreen assay; summary of the method: as §2
T5 sequence (Q8NA19 whole entry): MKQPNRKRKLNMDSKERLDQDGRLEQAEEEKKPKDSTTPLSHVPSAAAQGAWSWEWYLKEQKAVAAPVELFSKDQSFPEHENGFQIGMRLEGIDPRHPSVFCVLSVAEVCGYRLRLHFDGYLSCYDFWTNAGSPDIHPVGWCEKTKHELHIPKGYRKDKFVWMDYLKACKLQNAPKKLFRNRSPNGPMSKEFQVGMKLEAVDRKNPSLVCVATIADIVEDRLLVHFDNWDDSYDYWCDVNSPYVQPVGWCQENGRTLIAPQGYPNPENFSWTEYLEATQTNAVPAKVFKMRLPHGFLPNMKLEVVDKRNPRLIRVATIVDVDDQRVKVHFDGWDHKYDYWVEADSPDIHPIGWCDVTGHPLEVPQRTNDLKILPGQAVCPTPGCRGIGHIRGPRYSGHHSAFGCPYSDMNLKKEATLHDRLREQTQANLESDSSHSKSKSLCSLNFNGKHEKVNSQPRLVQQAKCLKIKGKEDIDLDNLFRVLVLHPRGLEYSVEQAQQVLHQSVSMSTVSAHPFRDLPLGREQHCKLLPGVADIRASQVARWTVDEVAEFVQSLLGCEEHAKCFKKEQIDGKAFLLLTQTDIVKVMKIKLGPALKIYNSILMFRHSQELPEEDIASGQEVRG

[7] = molecular target: MBT domain-containing protein 1 (Homo sapiens, UniProt Q05BQ5); test: Inhibition of MBTD1 (unknown origin) after 30 mins by AlphaScreen assay; summary of the method: as §2
PHD finger protein 23 = PHD finger protein 23 (Homo sapiens, UniProt Q9BUL5); test: Inhibition of PHF23 (unknown origin) after 30 mins by AlphaScreen assay; summary of the method: as §2
Sequence of PHD finger protein 23 (Q9BUL5 whole entry): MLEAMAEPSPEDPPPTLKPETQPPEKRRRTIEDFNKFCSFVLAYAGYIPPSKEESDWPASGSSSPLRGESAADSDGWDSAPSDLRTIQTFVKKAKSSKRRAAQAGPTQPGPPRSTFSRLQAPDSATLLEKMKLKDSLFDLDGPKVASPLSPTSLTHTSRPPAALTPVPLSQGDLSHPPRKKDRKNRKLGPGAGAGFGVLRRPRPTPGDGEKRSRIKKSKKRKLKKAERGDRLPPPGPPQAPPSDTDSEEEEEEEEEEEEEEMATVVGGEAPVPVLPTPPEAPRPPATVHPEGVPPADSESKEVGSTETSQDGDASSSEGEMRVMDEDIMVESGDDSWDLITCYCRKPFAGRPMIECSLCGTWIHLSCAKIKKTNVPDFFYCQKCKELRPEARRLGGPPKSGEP

Sequence of TP53-binding protein 1 (Q12888 whole entry): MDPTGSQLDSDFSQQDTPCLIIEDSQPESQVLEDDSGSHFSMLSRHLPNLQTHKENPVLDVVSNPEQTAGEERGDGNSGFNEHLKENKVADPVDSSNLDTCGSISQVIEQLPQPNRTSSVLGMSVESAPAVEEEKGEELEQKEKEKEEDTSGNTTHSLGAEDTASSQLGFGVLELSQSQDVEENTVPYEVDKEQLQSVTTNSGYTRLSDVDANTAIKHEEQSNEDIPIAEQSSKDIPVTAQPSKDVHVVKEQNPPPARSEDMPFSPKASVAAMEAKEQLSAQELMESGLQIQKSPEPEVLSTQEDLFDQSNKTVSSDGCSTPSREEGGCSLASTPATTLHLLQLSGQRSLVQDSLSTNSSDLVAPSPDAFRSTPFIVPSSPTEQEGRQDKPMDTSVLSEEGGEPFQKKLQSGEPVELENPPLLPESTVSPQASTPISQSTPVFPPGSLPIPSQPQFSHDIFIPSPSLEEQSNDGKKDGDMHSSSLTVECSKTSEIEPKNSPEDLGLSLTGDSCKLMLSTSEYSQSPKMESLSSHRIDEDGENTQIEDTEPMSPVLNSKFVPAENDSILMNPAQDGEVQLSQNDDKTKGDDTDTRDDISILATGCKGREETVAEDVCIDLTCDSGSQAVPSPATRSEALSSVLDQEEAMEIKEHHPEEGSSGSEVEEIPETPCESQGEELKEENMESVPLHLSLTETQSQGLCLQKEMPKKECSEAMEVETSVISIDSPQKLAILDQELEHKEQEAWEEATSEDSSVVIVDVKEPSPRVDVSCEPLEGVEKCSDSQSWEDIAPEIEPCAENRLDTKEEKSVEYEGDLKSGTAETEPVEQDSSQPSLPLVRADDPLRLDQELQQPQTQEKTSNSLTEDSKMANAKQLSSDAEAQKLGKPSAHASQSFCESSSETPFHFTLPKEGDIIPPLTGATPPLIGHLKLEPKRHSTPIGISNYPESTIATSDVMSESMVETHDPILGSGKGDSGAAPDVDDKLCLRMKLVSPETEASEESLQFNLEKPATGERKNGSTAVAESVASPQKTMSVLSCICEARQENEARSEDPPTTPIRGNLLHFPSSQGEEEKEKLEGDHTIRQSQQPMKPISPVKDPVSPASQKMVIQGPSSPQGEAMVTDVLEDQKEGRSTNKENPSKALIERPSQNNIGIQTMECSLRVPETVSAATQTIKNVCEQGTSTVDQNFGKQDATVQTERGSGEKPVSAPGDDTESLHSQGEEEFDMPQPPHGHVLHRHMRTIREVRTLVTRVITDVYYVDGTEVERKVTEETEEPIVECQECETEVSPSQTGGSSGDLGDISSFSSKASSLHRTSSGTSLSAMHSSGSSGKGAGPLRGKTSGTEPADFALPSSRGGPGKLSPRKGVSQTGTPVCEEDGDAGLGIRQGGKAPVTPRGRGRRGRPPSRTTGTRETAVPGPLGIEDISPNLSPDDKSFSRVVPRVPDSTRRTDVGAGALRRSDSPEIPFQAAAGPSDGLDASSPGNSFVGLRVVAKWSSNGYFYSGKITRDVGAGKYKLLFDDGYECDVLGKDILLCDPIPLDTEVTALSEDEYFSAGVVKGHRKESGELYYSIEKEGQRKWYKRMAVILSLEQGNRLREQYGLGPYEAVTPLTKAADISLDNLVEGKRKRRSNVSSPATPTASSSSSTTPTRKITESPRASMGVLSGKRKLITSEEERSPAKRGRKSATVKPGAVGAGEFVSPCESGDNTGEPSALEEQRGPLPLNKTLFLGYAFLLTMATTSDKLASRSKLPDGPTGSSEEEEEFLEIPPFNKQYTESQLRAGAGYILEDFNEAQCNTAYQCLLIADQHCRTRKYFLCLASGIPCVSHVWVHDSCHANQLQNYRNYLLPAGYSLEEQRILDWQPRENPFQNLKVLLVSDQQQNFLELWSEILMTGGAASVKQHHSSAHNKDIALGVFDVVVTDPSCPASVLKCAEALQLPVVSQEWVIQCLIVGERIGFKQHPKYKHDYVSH
Sequence of MBT domain-containing protein 1 (Q05BQ5 whole entry, the tested form may be a part): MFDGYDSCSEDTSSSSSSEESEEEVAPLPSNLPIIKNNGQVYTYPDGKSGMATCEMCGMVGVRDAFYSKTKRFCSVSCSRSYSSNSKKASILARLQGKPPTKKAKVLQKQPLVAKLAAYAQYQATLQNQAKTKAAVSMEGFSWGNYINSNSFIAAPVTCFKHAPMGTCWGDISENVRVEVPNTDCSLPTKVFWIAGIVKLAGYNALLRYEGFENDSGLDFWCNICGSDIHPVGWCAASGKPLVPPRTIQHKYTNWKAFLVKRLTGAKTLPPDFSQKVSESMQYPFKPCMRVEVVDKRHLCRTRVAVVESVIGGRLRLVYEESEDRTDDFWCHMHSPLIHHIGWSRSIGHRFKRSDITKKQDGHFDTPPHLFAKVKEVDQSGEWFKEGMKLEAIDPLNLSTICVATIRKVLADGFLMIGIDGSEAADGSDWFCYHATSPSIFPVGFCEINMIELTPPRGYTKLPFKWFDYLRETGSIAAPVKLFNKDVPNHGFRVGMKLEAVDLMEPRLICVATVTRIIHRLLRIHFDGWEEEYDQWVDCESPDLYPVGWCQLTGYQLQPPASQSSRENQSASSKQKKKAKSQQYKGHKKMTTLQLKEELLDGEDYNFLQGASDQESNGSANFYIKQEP
Sequence of Lysine-specific demethylase 5A (P29375 whole entry, the tested form may be a part): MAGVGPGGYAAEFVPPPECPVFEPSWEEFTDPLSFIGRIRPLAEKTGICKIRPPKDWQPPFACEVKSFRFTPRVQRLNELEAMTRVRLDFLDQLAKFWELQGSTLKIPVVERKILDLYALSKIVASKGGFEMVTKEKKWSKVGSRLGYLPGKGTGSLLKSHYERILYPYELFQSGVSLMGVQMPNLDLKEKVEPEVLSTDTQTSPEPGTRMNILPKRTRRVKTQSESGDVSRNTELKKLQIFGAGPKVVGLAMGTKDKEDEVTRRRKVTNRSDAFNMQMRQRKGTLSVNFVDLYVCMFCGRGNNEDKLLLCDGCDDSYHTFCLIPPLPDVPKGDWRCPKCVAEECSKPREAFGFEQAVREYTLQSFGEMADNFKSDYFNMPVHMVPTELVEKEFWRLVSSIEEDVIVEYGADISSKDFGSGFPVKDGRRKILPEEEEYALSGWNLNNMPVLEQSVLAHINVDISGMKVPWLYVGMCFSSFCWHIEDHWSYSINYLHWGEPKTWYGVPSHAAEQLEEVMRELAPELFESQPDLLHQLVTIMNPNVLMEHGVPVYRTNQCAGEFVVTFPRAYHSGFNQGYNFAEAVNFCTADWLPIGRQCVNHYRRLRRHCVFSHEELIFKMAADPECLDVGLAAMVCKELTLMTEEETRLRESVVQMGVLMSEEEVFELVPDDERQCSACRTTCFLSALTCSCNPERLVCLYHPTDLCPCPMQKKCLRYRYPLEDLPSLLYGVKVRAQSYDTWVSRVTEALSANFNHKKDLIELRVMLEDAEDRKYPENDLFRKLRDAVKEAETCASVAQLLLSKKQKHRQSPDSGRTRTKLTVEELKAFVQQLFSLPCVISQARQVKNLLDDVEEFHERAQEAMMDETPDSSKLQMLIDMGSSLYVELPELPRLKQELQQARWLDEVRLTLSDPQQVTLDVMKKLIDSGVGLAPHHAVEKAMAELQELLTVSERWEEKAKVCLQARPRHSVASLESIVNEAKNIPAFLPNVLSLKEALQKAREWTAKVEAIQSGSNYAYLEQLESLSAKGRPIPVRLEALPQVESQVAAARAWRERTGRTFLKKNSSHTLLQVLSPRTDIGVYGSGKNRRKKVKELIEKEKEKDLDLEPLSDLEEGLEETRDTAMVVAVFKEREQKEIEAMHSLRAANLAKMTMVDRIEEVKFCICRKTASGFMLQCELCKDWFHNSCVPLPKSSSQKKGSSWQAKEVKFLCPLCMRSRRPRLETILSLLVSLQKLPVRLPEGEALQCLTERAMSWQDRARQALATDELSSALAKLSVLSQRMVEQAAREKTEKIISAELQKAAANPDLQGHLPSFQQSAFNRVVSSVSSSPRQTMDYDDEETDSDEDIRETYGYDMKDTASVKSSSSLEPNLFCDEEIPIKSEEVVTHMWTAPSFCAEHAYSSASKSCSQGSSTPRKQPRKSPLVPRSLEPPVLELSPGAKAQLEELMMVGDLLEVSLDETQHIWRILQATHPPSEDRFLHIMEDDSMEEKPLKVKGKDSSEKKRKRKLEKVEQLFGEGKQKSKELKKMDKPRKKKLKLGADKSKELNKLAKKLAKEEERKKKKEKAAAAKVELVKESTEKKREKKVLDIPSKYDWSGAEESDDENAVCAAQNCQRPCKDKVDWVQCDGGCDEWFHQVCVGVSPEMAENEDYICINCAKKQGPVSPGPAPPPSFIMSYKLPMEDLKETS

Row | Structure (SMILES) | IC50 (TP53-binding protein 1) | IC50 [1] | IC50 [2] | other results
1 | O=C(c1ccc(C(=O)N2CCN(C3CCCC3)CC2)cc1)N1CCC(N2CCCC2)CC1 | > 10 µM | > 10 µM |  | 
2 | CCN1Cc2ccc(NC(=O)c3cccc(Br)c3)cc2C1 |  |  | 1.2 µM | 
3 | O=C(c1ccc(C(=O)N2CCC(N3CCCC3)CC2)cc1)N1CCC(N2CCCC2)CC1 | > 10 µM | > 10 µM |  | Activity (HEK-293T): Non-toxic; IC50 [3]: > 10 µM; IC50 [4]: > 10 µM; IC50 [5]: > 10 µM; IC50 [6]: > 10 µM; IC50 [7]: > 10 µM; IC50 (PHD finger protein 23): > 10 µM
4 | O=C(c1cccc(Br)c1)N1CC2CCC(C1)C2N1CCCC1 (centres undefined) |  |  | 3.2 µM | 
5 | O=C(c1cccc(Br)c1)N1CCC(N2CCCC2)CC1 |  |  | 4.1 µM | 
